Measured values as given in ChEMBL document CHEMBL3352791, “Thioaryl naphthylmethanone oxime ether analogs as novel anticancer agents” (J Med Chem, 2014).
Active and inactive are the calls of the source. The rule behind the calls is not given here.

Columns and labels:
MCF7 [1] = test: Antiproliferative activity against human […] cells assessed as growth recovery treated up to 5 uM for 24 hrs followed by maintained in drug free medium for 72 hrs by MTT assay; assay type: functional
[2] = Antiproliferative activity against human HCT116 cells after 24 hrs by MTT assay; assay type: functional, cell-based; details: HCT-116, 24 h
Summary of the method: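 MTT viability: cells seeded at 1×10^4 per well in DMEM with 10% FBS, left to adhere overnight, then serum-starved 4 h. Compounds were given at a range of doses, with 0.1% DMSO vehicle as control. EC50 was taken from dose-response curves spanning 100nM-50µM. Data are mean ± SEM from at least three independent experiments.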

[3] = Safety index, ratio of IC50 for human MCF10A cells to EC50 for human DLD1 cells; assay type: toxicity, cell-based, MCF-10A; details: MCF10A cells versus DLD1 cells, read-out: Ratio IC50/EC50
Summary of the method: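 Safety index is the IC50 in the normal cells divided by the EC50 in the cancer cells. Both values come from MTT assays: cells in DMEM with 10% FBS, serum-starved 4 h, then exposed to compound across a 100nM-50µM dose range with 0.1% DMSO as vehicle control.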

MCF7 [4] = test: Inhibition of IGF1 expression in human MCF7 cells at 5 uM by ELISA; assay type: functional, cell-based

SMILES | Activity (MCF7 [1]) [%] | EC50 [2] [µM] | selectivity ratio [3] | inhibition (MCF7 [4])
CCN(CC)CCO/N=C(\c1ccc(SC)cc1)c1cccc2ccccc12.O=C(O)C(=O)O | 50 | 7.7 | 1.2 | –
CCN(CC)CCO/N=C(\c1ccc(SC)cc1)c1cccc2ccccc12 | – | – | – | inactive
